Test results from the RNAGym collection of RNA variant scans (doi:10.1002/anie.201605470).

B1: Osa-1-4 twister ribozyme (parent)
chain: CCGCCUAACACUGCCAAUGCCGGUCCCAAGCCCGGAUAAAAGUGGAGGGGGCGG

Variants of: B1
Test: self-cleavage, relative activity (ratio to wild type); higher = more cleavage; co-transcriptional
Outline: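 In vitro transcription at 37 °C for 2 h allowed the twister ribozyme to cleave itself as it was made. Its 54-nucleotide Oryza sativa template had been synthesised with 97 % wild-type base and 1 % of each other base at the 48 positions downstream of the cleavage site. A template-switching oligonucleotide was used for reverse transcription, followed by PCR amplification and deep sequencing. Whether reads carried upstream sequence set the cleavage status, and relative activity is the fraction cleaved normalised to wild type.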
Variant C14G G22A has a self-cleavage of 0.07.
Variant C14G G22U has a self-cleavage of 0.07.
With C14G G22C the self-cleavage was 0.07.
Work on G13U U37G yielded a self-cleavage of 0.04.
In the case of G13U U37C, the self-cleavage is reported as 0.03.
With G13U U37A the self-cleavage was 0.02.
C14G G34C showed a self-cleavage of 0.09.
With C14G G34U the self-cleavage was 0.06.
With C14G G34A the self-cleavage was 0.13.
In the case of C14G C33G, the self-cleavage is reported as 0.05.
C14G C33U showed a self-cleavage of 0.07.
In the case of C14G C33A, the self-cleavage is reported as 0.04.
In the case of C14G G45U, the self-cleavage is reported as 0.03.
With C14G G45A the self-cleavage was 0.04.
C14G G45C gave a self-cleavage of 0.03.
C14G G42U gave a self-cleavage of 0.02.
With C14G G42A the self-cleavage was 0.09.
Variant C14G G42C has a self-cleavage of 0.06.
With C14G G35U the self-cleavage was 0.06.
For C14G G35C, the self-cleavage was 0.04.
Work on C14G G35A yielded a self-cleavage of 0.07.
C14A G35A gave a self-cleavage of 0.12.
C14A G35C gave a self-cleavage of 0.05.
C14A G35U gave a self-cleavage of 0.09.
For G13C G45A, the self-cleavage was 0.02.
In the case of G13C G45U, the self-cleavage is reported as 0.01.
In the case of G13C G45C, the self-cleavage is reported as 0.01.
With C14A C20A the self-cleavage was 0.12.
With C14A C20U the self-cleavage was 0.16.
C14A C20G gave a self-cleavage of 0.03.
With C14A G22A the self-cleavage was 0.08.
Work on C14A G22U yielded a self-cleavage of 0.05.
C14A G22C gave a self-cleavage of 0.02.
For C14A G54A, the self-cleavage was 0.1.
C14A G54U showed a self-cleavage of 0.22.
For C14A G54C, the self-cleavage was 0.06.
In the case of G13C G35A, the self-cleavage is reported as 0.02.
Work on G13C G35U yielded a self-cleavage of 0.04.
With G13C G35C the self-cleavage was 0.02.
C14A C9A gave a self-cleavage of 0.03.
C14A C9G gave a self-cleavage of 0.06.
Work on C14A C9U yielded a self-cleavage of 0.06.
For C14A C26A, the self-cleavage was 0.05.
For C14A C26G, the self-cleavage was 0.02.
Work on C14A C26U yielded a self-cleavage of 0.05.
With G13U G35C the self-cleavage was 0.03.
Variant G13U G35A has a self-cleavage of 0.03.
With G13U G35U the self-cleavage was 0.03.
Variant G13U has a self-cleavage of 0.03.
G13C showed a self-cleavage of 0.03.
G13A U24G gave a self-cleavage of 0.01.
Variant G13A U24C has a self-cleavage of 0.04.
Variant G13A U24A has a self-cleavage of 0.05.
C14A G42C gave a self-cleavage of 0.05.
For C14A G42A, the self-cleavage was 0.05.
For C14A G42U, the self-cleavage was 0.03.
Work on G13U G50U yielded a self-cleavage of 0.03.
For G13U G50C, the self-cleavage was 0.02.
Work on G13U G50A yielded a self-cleavage of 0.03.
For G13A G54C, the self-cleavage was 0.06.
G13A G54A gave a self-cleavage of 0.07.
Work on G13A G54U yielded a self-cleavage of 0.2.
In the case of G13C U18G, the self-cleavage is reported as 0.05.
In the case of G13C U18C, the self-cleavage is reported as 0.04.
For G13C U18A, the self-cleavage was 0.03.
With C14G C27G the self-cleavage was 0.07.
Work on C14G C27A yielded a self-cleavage of 0.03.
In the case of C14G C27U, the self-cleavage is reported as 0.07.
G13U G51A showed a self-cleavage of 0.02.
G13U G51U showed a self-cleavage of 0.02.
G13U G51C gave a self-cleavage of 0.01.
Variant C14A G44C has a self-cleavage of 0.06.
In the case of C14A G44U, the self-cleavage is reported as 0.05.
With C14A G44A the self-cleavage was 0.07.
For C14G C15U, the self-cleavage was 0.06.
C14G C15A showed a self-cleavage of 0.06.
In the case of C14G C15G, the self-cleavage is reported as 0.22.
With C14A G13A the self-cleavage was 0.03.
In the case of C14A G13U, the self-cleavage is reported as 0.02.
In the case of C14A G13C, the self-cleavage is reported as 0.02.
Variant G13A G49U has a self-cleavage of 0.02.
For G13A G49C, the self-cleavage was 0.02.
G13C G19A gave a self-cleavage of 0.03.
Work on G13C G19C yielded a self-cleavage of 0.03.
Work on G13C G19U yielded a self-cleavage of 0.02.
Work on G13C G23C yielded a self-cleavage of 0.01.
With G13C G23U the self-cleavage was 0.02.
G13C G23A gave a self-cleavage of 0.02.
In the case of C14A, the self-cleavage is reported as 0.13.
In the case of C14G, the self-cleavage is reported as 0.21.
Variant C14A C21G has a self-cleavage of 0.03.
With C14A C21U the self-cleavage was 0.09.
With C14A C21A the self-cleavage was 0.08.
For C14A C52G, the self-cleavage was 0.13.
With C14A C52A the self-cleavage was 0.1.
With C14A C52U the self-cleavage was 0.13.
G13C G42C showed a self-cleavage of 0.02.
G13C G42A showed a self-cleavage of 0.03.
Work on G13C G42U yielded a self-cleavage of 0.01.
With G13C G53A the self-cleavage was 0.02.
Work on G13C G53C yielded a self-cleavage of 0.01.
In the case of G13C G53U, the self-cleavage is reported as 0.02.
For G13A U12G, the self-cleavage was 0.09.
Work on G13A U12C yielded a self-cleavage of 0.04.
Work on G13A U12A yielded a self-cleavage of 0.07.
With G13C G44U the self-cleavage was 0.03.
With G13C G44C the self-cleavage was 0.03.
With G13C G44A the self-cleavage was 0.02.
Work on G13U U12G yielded a self-cleavage of 0.14.
Work on G13U U12C yielded a self-cleavage of 0.05.
In the case of G13U U12A, the self-cleavage is reported as 0.02.
C14A C33A showed a self-cleavage of 0.03.
C14A C33G showed a self-cleavage of 0.01.
C14A C33U showed a self-cleavage of 0.06.
Work on C14G G48C yielded a self-cleavage of 0.04.
With C14G G48A the self-cleavage was 0.03.
C14G G48U showed a self-cleavage of 0.03.
Work on G13A U37A yielded a self-cleavage of 0.13.
In the case of G13A U37C, the self-cleavage is reported as 0.12.
G13A U37G gave a self-cleavage of 0.17.
For G13U G49C, the self-cleavage was 0.01.
G13U G49U gave a self-cleavage of 0.01.
With G13U G49A the self-cleavage was 0.01.
G13U G34A showed a self-cleavage of 0.02.
For G13U G34C, the self-cleavage was 0.03.
For G13U G34U, the self-cleavage was 0.03.
C14G C32A gave a self-cleavage of 0.03.
C14G C32G gave a self-cleavage of 0.08.
For C14G C32U, the self-cleavage was 0.04.
C14A U43A gave a self-cleavage of 0.06.
Variant C14A U43C has a self-cleavage of 0.06.
C14A U43G showed a self-cleavage of 0.07.
G13U G47C gave a self-cleavage of 0.01.
With G13U G47U the self-cleavage was 0.02.
In the case of G13U G47A, the self-cleavage is reported as 0.02.
C14A G45U gave a self-cleavage of 0.03.
C14A G45A showed a self-cleavage of 0.04.
In the case of C14A G45C, the self-cleavage is reported as 0.01.
G13C G51U gave a self-cleavage of 0.02.
Work on G13C G51A yielded a self-cleavage of 0.02.
With G13C G51C the self-cleavage was 0.01.
Variant C14A C15U has a self-cleavage of 0.05.
In the case of C14A C15A, the self-cleavage is reported as 0.07.
C14A C15G gave a self-cleavage of 0.05.
Variant C14G G23A has a self-cleavage of 0.08.
C14G G23U showed a self-cleavage of 0.03.
Variant C14G G23C has a self-cleavage of 0.04.
In the case of G13U G54C, the self-cleavage is reported as 0.02.
G13U G54U showed a self-cleavage of 0.04.
G13U G54A gave a self-cleavage of 0.03.
Work on G13U G22C yielded a self-cleavage of 0.01.
G13U G22U gave a self-cleavage of 0.02.
Work on G13U G22A yielded a self-cleavage of 0.03.
For C14G G19U, the self-cleavage was 0.08.
C14G G19A showed a self-cleavage of 0.24.
Work on C14G G19C yielded a self-cleavage of 0.04.
C14A G49A gave a self-cleavage of 0.02.
Variant C14A G49U has a self-cleavage of 0.03.
Variant C14A G49C has a self-cleavage of 0.01.
In the case of G13A U18C, the self-cleavage is reported as 0.1.
Work on G13A U18A yielded a self-cleavage of 0.09.
For G13A U18G, the self-cleavage was 0.24.
For G13C G30U, the self-cleavage was 0.01.
In the case of G13C G30A, the self-cleavage is reported as 0.01.
With G13C G30C the self-cleavage was 0.02.
With C14A G19U the self-cleavage was 0.07.
For C14A G19C, the self-cleavage was 0.04.
